Reference: ChEMBL document CHEMBL1649112, “Effects of exposure of Clostridium difficile PCR ribotypes 027 and 001 to fluoroquinolones in a human gut model” (Antimicrob Agents Chemother, 2009)
Activity calls are given as the source filed them. The rule behind the calls is not given here.

How the values were obtained:
Bifidobacterium [1] = test: Antimicrobial activity against Bifidobacterium in three-stage chemostat gut model assessed as log reduction in bacterial count at 139 mg/liter administered every 12 hrs for 7 days; format: functional
In short: (§1)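 Three-stage anaerobic chemostat (37°C, N2-sparged; vessels at pH 5.5, 6.2 and 6.8; 66.7 h total retention) primed with 10% (wt/vol) pooled C. difficile-negative feces from healthy elderly donors. Instillation began on day 21. Vessel 2 and 3 samples were diluted 10-fold serially to 10–7 in prereduced peptone water and plated on selective agars in triplicate; counts are log10 CFU/ml.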

[2] = Drug level in human feces; format: ADME, tissue-based
Bacteroides sp. = test: Antimicrobial activity against Bacteroides sp. in three-stage chemostat gut model assessed as log reduction in bacterial count at 63 mg/liter administered daily for 7 days; format: functional; in short: as §1
Lactobacillus [3] = test: Antimicrobial activity against Lactobacillus in three-stage chemostat gut model assessed as log reduction in bacterial count at 63 mg/liter administered daily for 7 days; format: functional; in short: as §1
Clostridium = test: Antimicrobial activity against Clostridium in three-stage chemostat gut model assessed as log reduction in bacterial count at 63 mg/liter administered daily for 7 days; format: functional; in short: as §1
Enterococcus = test: Antimicrobial activity against Enterococcus in three-stage chemostat gut model assessed as log reduction in bacterial count at 63 mg/liter administered daily for 7 days; format: functional, organism-based; in short: as §1
Clostridioides difficile [4] = test: Antimicrobial activity against Clostridium difficile PCR ribotype 027 expressing gyrB Glu466Lys mutant grown on fluoroquinolone-containing medium after 48 hrs; format: functional; conditions: PCR ribotype 027, 48 h
Clostridioides difficile [5] = test: Antimicrobial activity against Clostridium difficile PCR ribotype 001 expressing gyrB Glu466Lys mutant grown on fluoroquinolone-containing medium after 48 hrs; format: functional; conditions: PCR ribotype 001, 48 h
Clostridioides difficile [6] = test: Induction of cytotoxin production in Clostridium difficile PCR ribotype 027 in three-stage chemostat gut model at 63 mg/liter administered daily for 7 days measured after 2 days; format: functional, organism-based
In short: (§2)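 Gut model as above; on day 21 drug instillation began and a second C. difficile spore inoculum was added to vessel 1. Sample supernatants (16,000 x g) were diluted serially to 10–7 in PBS pH 7.4 and applied to Vero monolayers at 37°C in 5% CO2. Cell rounding was read at 24 and 48 h, and titers are given in relative units.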

Clostridioides difficile [7] = test: Induction of cytotoxin production in Clostridium difficile PCR ribotype 001 in three-stage chemostat gut model at 63 mg/liter administered daily for 7 days measured after 3 days; format: functional, organism-based; in short: as §2
Bifidobacterium [8] = test: Antimicrobial activity against Bifidobacterium in three-stage chemostat gut model assessed as log reduction in bacterial count at 43 mg/liter administered daily for 7 days; format: functional; in short: as §1
Lactobacillus [9] = test: Antimicrobial activity against Lactobacillus in three-stage chemostat gut model assessed as log reduction in bacterial count at 43 mg/liter administered daily for 7 days; format: functional; in short: as §1

Question: For `O=C(O)c1cn(C2CC2)c2cc(N3CCNCC3)c(F)cc2c1=O` [CIPROFLOXACIN], which Activity (Bifidobacterium [1]) is on record?
Answer: The Activity was “Active”.

Question: And the Drug uptake [2]?
Answer: Its Drug uptake is 139 mg/kg.

Question: What does the source list for `C[C@H]1COc2c(N3CCN(C)CC3)c(F)cc3c(=O)c(C(=O)O)cn1c23.C[C@H]1COc2c(N3CCN(C)CC3)c(F)cc3c(=O)c(C(=O)O)cn1c23.O` [LEVOFLOXACIN]?
Answer: FC (Bacteroides sp.): 1; Activity (Lactobacillus [3]): inactive; Activity (Clostridium): inactive; Activity (Enterococcus): inactive; MIC (Clostridioides difficile [4]): 256 µg/mL; MIC (Clostridioides difficile [5]): 256 µg/mL; Drug uptake [2]: 94 mg/kg; Activity (Clostridioides difficile [6]): Active; Activity (Clostridioides difficile [7]): Active

Question: With `COc1c(N2C[C@@H]3CCCN[C@@H]3C2)c(F)cc2c(=O)c(C(=O)O)cn(C3CC3)c12` [MOXIFLOXACIN] as the compound, how does the Activity (Bifidobacterium [8]) read?
Answer: Its Activity is “inactive”.

Question: What about the Activity (Lactobacillus [9]) of the same compound?
Answer: The Activity was “inactive”.

Question: And the Drug uptake [2]?
Answer: The Drug uptake was 66 mg/kg.
